SIRT5 block – SIRT5 desuccinylase inhibitors, primary screen, biochemical, fluorescence imaging, single point, set 5; Purified SirT5, succinyl-peptide AMC, trypsin-coupled fluorescence; inhibition, % at 15 µM; hit rate 1.1% among 330,000; AID 652115, 2013; in the data active = inhibition above about 15%; inconclusive = no clear call, values can overlap the other calls
E-sel inducer – E-selectin induction in HUVECs, primary screen, imaging, HUVEC, immunofluorescence imaging, single point | P16581 | normalized: neutral wells 0, TNF-alpha wells 100 | activation, % at 7.58 µM | hit rate 0.37% among 260,000 | AID 686992, 2013;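 active = mean E-selectin-positive cell signal at least 10% of the positive control, reached in at least 60% of replicates, without over 20% cell loss; inconclusive = no rule given, readout overlaps actives, possibly toxicity-flagged; inactive = the rest, including those meeting only one limit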
Target sequence (P16581 whole entry, looked up): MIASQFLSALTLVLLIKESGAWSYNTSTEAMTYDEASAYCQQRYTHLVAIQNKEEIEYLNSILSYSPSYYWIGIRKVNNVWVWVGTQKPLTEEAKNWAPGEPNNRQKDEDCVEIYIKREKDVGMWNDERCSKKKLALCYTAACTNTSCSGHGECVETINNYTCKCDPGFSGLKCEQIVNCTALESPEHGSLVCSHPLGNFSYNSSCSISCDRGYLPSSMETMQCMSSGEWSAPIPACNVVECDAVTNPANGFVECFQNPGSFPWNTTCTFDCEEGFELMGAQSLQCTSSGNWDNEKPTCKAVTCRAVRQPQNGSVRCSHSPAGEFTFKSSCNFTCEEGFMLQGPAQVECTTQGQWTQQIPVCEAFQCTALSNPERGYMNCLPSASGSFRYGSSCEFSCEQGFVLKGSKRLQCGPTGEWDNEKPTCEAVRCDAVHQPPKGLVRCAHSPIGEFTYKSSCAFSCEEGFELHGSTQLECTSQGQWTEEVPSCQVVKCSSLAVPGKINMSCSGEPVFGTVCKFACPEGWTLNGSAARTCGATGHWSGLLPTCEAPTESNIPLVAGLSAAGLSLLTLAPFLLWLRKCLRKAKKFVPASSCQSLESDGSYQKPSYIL
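Material: HUVEC primary endothelial cells; Amount: 3,000 cells per well; Dosing: single concentration; Medium: EGM-2 growth medium on 0.1% gelatin-coated wells; Read-out basis: percent E-selectin-positive cells; Signal: immunofluorescence imaging; Control set: TNF-alpha, DMSO.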
DENV2 CPE rescue – inhibitors of DENV2 cytopathic effect, primary screen, cell-based, plate reader, single concentration | DENV2-infected cells, cytopathic effect rescue | AID 651640, 2012 | CPE inhibition, % at 9.99 µM | hit rate 1.7% among 350,000; in the data active = CPE inhibition above about 20%, passing the limit was not always enough; inconclusive = no clear call, values can overlap the other calls; tested in BHK-21 cells
Each line names hits and unclear results; the compound was inactive in the other large screens; ! = not active in a repeat. Shown are actives, neighbours in structure and some others; about 2.8% of the full set was active somewhere.

COc1ccc(NC(=O)C2CCC2)cc1S(=O)(=O)Nc1cc(C)ccc1Br	none (no result: SIRT5 block, E-sel inducer)
C[C@H](CO)N1C[C@H](C)[C@H](CN(C)Cc2ccc(C(=O)Nc3ccccc3N)cc2)Oc2ccc(NC(=O)Cc3cn(C)c4ccccc34)cc2C1=O	SIRT5 block 23 (no result: E-sel inducer)
COc1ccc(NC(=O)N(C)C[C@@H]2Oc3c(NS(=O)(=O)c4cn(C)cn4)cccc3C(=O)N([C@@H](C)CO)C[C@@H]2C)cc1	none
Nc1cc(S(=O)(=O)c2ccc(O)c(N)c2)ccc1O	SIRT5 block 16.1
COc1cccc(-c2ccc(C3[C@H]4CNC[C@@H]3N4C(=O)Nc3ccc4c(c3)OCO4)cc2)c1 (stereo partly drawn)	none
CCCCN1C(Nc2ccccc2)=NC[C@@H]1Cc1ccccc1	DENV2 CPE rescue 21.6 (no result: SIRT5 block)
O=C(NCCC1CCCCN1S(=O)(=O)c1ccc(F)cc1)C(=O)NCc1ccccn1 (stereo not drawn)	DENV2 CPE rescue inconclusive
O=C(NCC[C@@H]1CC[C@@H](NC(=O)c2cccnc2)[C@H](CO)O1)Nc1ccc(F)cc1	none
C[C@@H]1CN([C@H](C)CO)C(=O)c2cc(C#CCN(C)C)cnc2O[C@H]1CN(C)Cc1ccccn1	none
C[C@@H]1CN([C@H](C)CO)C(=O)c2cc(C#CC3CCCC3)cnc2O[C@H]1CN(C)C(=O)Nc1ccccc1	none
CCCCCCN(C(=O)CCCCCN1C(=O)NC(c2ccc(-c3ccccc3)cc2)C(C(=O)OCc2ccccc2)=C1C)C(C(=O)NCCCC)C1CCCCC1 (stereo not drawn)	none (no result: SIRT5 block)
CN1c2ccc(-c3ccccc3F)cc2[C@H]2[C@H](CCN2S(=O)(=O)c2ccccc2)[C@H]1CO	none
CCN(CC)c1ccc(N=Cc2ccc([N+](=O)[O-])o2)cc1	SIRT5 block 15
COc1ccccc1CN1[C@@H]2CN(C(=O)c3ccncc3)c3ccccc3[C@@H]2[C@@H]1CO	none
Cc1ccc(S(=O)(=O)N(C)C[C@@H]2OCCCC[C@@H](C)Oc3ccc(NC(=O)C4CCCCC4)cc3C(=O)N([C@H](C)CO)C[C@@H]2C)cc1	none (no result: SIRT5 block)
CCn1c2ccccc2c2nnc(SCc3ccccc3)nc21	none (no result: SIRT5 block)
COc1ccc2c(c1)OC[C@H]1[C@H]2N2C(=O)c3cc(F)ccc3NC(=O)[C@@]2(C)[C@H]1c1ccccc1	none
C[C@H]1CN([C@@H](C)CO)C(=O)c2cc(C3=CCCC3)cnc2O[C@@H]1CN(C)C(=O)Nc1ccc(F)cc1	none
C[C@H](CO)N1C[C@H](C)[C@@H](CN(C)Cc2ccc(O)cc2)OCc2cnnn2CCCC1=O	DENV2 CPE rescue 41.9!
C[C@H]1CN([C@@H](C)CO)C(=O)c2cccc(NS(=O)(=O)c3ccccc3)c2O[C@H]1CN(C)C(=O)Nc1ccc2c(c1)OCO2	none
CCCc1nn2c(=O)cc(CSCC(=O)Nc3nnc(CC)s3)nc2s1	none (no result: E-sel inducer)
COc1ccc(CN(C)C[C@H]2Oc3ccc(NC(=O)Nc4ccc(C(F)(F)F)cc4)cc3C(=O)N([C@@H](C)CO)C[C@H]2C)cc1	none
Cc1ccc(S(=O)(=O)N[C@@H]2CC[C@@H](CC(=O)N3CCN(c4ccccc4)CC3)O[C@H]2CO)cc1	none
C[C@@H]1CN([C@@H](C)CO)S(=O)(=O)c2ccc(C#Cc3ccccc3)cc2O[C@H]1CN(C)S(=O)(=O)c1cn(C)cn1	none
O=C(CN1CCOCC1)N[C@H]1CC[C@@H](CCNC(=O)Nc2cc(F)ccc2F)O[C@@H]1CO	none
Cc1cccc(Cl)c1NC(=O)NCCCN1CCOCC1	none (no result: SIRT5 block)
COc1ccc(O[C@H]2C=C[C@@H](c3ccccc3)O[C@@H]2CO/N=C(\C)CCN2CCCCc3nc(C)c(C)cc32)cc1	DENV2 CPE rescue 36
CCCCCCSc1ccc(-c2nc3ccc(Cl)cn3c2NCCCC)cc1OC	none
Cc1ccc2c(c1)c1c(n2CC(O)CNC2CCCC2)CCCC1 (stereo not drawn)	DENV2 CPE rescue 27 (no result: E-sel inducer)
C[C@H]1CN([C@@H](C)CO)S(=O)(=O)c2ccc(-c3ccccc3)cc2O[C@@H]1CN(C)C	none
CCN1C[C@@H](C)[C@H](OC)CN(C)C(=O)c2cc(NC(=O)c3ccno3)ccc2OC[C@H]1C	DENV2 CPE rescue 20

Compound activity (PubChem)
